Measured values from different studies.
Protocols differ between the studies behind these lines.
SLC10A2: Ileal sodium/bile acid cotransporter (SLC10A2, Homo sapiens, UniProt Q12908)
AHR: Aryl hydrocarbon receptor (AHR, Homo sapiens, UniProt P35869)

O=C(CCCCCCNC(=O)c1cnc(N(c2ccccc2)c2ccccc2)nc1)NO  Kd (Polyamine deacetylase HDAC10 (HDAC10, Homo sapiens, UniProt Q969S8); cell-free assay): 0.456 µM
O=C(N[C@H]1COC(=O)[C@@H](NC(=O)c2cccc(O)c2O)COC(=O)[C@@H](NC(=O)c2cccc(O)c2O)COC1=O)c1cccc(O)c1O  Kd (Neutrophil gelatinase-associated lipocalin (LCN2, Homo sapiens, UniProt P80188, C107S); binding, fluorescence; pH 7.4): 0.0036 µM
COCCOC(=O)C1=C(C)NC(C)=C(C(=O)OC/C=C/c2ccccc2)C1c1cccc([N+](=O)[O-])c1 (stereo not drawn)  Ki (SLC10A2; transporter uptake, inhibitor): 45.2 µM
CC[C@H](C)[C@H](NC(=O)[C@H](CCCCN)NC(=O)[C@H](CO)NC(=O)[C@H](CC(=O)O)NC(=O)[C@H](CCCCN)NC(=O)[C@H](CCCCN)NC(=O)CNC(=O)[C@H](Cc1c[nH]cn1)NC(=O)[C@@H](N)CCC(N)=O)C(=O)N[C@H](C(=O)N[C@@H](CC(=O)O)C(=O)N[C@@H](Cc1c[nH]cn1)C(=O)N[C@@H](Cc1ccccc1)C(=O)N[C@@H](CCSC)C(=O)N[C@@H](CCCNC(=N)N)C(=O)O)[C@@H](C)O  Kd (Proliferating cell nuclear antigen (PCNA, Homo sapiens, UniProt P12004); binding, ITC; pH 7.4): 45.3 µM
COC(=O)c1cccc(C(=O)c2c[nH]c3c2ccc2ccccc23)n1  EC50 (AHR; reporter gene, agonist, luciferase): 0.015 µM
NS(=O)(=O)c1cc2c(cc1Cl)N=CNS2(=O)=O  Ki (SLC10A2; transporter uptake, inhibitor): 1220 µM
CC(C)c1cc(C2CCCN2C(=O)c2cc(-c3ccc4c(c3)OCO4)on2)no1 (stereo not drawn)  EC50 (Cannabinoid receptor 2 (CNR2, Homo sapiens, UniProt P34972); cAMP, agonist, TR-FRET): 0.01 µM
CN(C)C(=O)c1cccc(C(=O)c2c[nH]c3ccccc23)n1  EC50 (AHR; reporter gene, agonist, luciferase): 0.351 µM
Cc1cc2nc3c(=O)[nH]c(=O)nc-3n(C[C@H](O)[C@H](O)[C@H](O)COP(=O)(O)OP(=O)(O)OC[C@H]3O[C@@H](n4cnc5c(N)ncnc54)[C@H](O)[C@@H]3O)c2cc1C  Kd (Splicing factor 1 (Homo sapiens, UniProt Q15637); binding; lysate): 0.842 µM
CCOC(=O)C1=C(C)NC(C)=C(C(=O)OC)C1c1cccc([N+](=O)[O-])c1 (stereo not drawn)  Ki (SLC10A2; transporter uptake, inhibitor): 34.1 µM
N=C(N)c1ccc(CN)cc1  Kd (Coagulation factor X (F10, Homo sapiens, UniProt P00742); binding, BLI): 1700 µM
O=C(c1ccccn1)c1c[nH]c2ccccc12  EC50 (AHR; reporter gene, agonist, luciferase): > 0.01 µM
CSCC[C@H](NC(=O)[C@@H](NC(=O)[C@@H](N)Cc1ccc(O)cc1)C(C)C)C(=O)NCC(=O)N[C@@H](Cc1c[nH]cn1)C(=O)N[C@@H](Cc1ccccc1)C(=O)N[C@@H](CCCNC(=N)N)C(=O)N[C@@H](Cc1c[nH]c2ccccc12)C(=O)N[C@@H](CC(=O)O)C(=O)O  EC50 (Melanocortin receptor 5 (MC5R, Homo sapiens, UniProt P33032); reporter gene, agonist): 4.46 µM
C[C@]12C=CC(=O)C=C1CC[C@@H]1[C@@H]2C(=O)C[C@@]2(C)[C@H]1CC[C@]2(O)C(=O)CO  Ki (SLC10A2; transporter uptake, inhibitor): 1480 µM
COc1ccccc1C(=O)c1c[nH]c2ccccc12  EC50 (AHR; reporter gene, agonist, luciferase): > 10 µM
